{"source": "ChEMBL document CHEMBL1122658", "about": "“Amnesia-reversal activity of a series of N-[(disubstituted-amino)alkyl] -2-oxo-1-pyrrolidineacetamides, including pramiracetam” (1984)", "key": {"Mus musculus [1]": {"system": "Mus musculus", "test": "Ability to reverse electroconvulsive shock (ECS) induced amnesia in mice, after administering intraperitoneally, at a dose of 80.0 mg/kg", "type": "functional", "conditions": "route intraperitoneal", "summary_of_the_method": "(§1)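 Male CF-1 mice (20-25 g), five groups of 20, trained in one trial on step-through inhibitory avoidance (darkened chamber). ECS given 2 h after training. Test drug or vehicle placebo injected ip 2 h after ECS, 1 h before retention test. Entry into box within 60 s scored as amnesia. % reversal = (drug − base-line ECS+placebo)/(ceiling no-ECS+placebo − base-line) ×100.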"}, "Mus musculus [2]": {"system": "Mus musculus", "test": "Ability to reverse electroconvulsive shock (ECS) induced amnesia in mice, after administering intraperitoneally, at a dose of 160 mg/kg", "type": "functional", "conditions": "route intraperitoneal", "summary_of_the_method": "as §1"}, "Mus musculus [3]": {"system": "Mus musculus", "test": "Ability to reverse electroconvulsive shock induced amnesia in mice, after administering intraperitoneally at a dose of 20.0 mg/kg", "type": "functional", "conditions": "route intraperitoneal", "summary_of_the_method": "as §1"}, "Mus musculus [4]": {"system": "Mus musculus", "test": "Compound was evaluated for the ability to reverse electroconvulsive shock (ECS) induced amnesia in mice, after administering intraperitoneally, at a dose of 320 mg/kg", "type": "functional", "conditions": "route intraperitoneal", "summary_of_the_method": "as §1"}, "Mus musculus [5]": {"system": "Mus musculus", "test": "Ability to reverse electroconvulsive shock induced amnesia in mice, after administering intraperitoneally at a dose of 5 mg/kg", "type": "functional", "conditions": "route intraperitoneal", "summary_of_the_method": "as §1"}, "Mus musculus [6]": {"system": "Mus musculus", "test": "Ability to reverse electroconvulsive shock (ECS) induced amnesia in mice, after administering intraperitoneally, at a dose of 0.63 mg/kg", "type": "functional", "conditions": "route intraperitoneal", "summary_of_the_method": "as §1"}, "Mus musculus [7]": {"system": "Mus musculus", "test": "Ability to reverse electroconvulsive shock induced amnesia in mice, after administering intraperitoneally at a dose of 1.25 mg/kg", "type": "functional", "conditions": "route intraperitoneal", "summary_of_the_method": "as §1"}, "Mus musculus [8]": {"system": "Mus musculus", "test": "Compound was evaluated for the ability to reverse electroconvulsive shock (ECS) induced amnesia in mice, after administering intraperitoneally, at a dose of […] mg/kg", "type": "functional", "summary_of_the_method": "as §1"}, "Mus musculus [9]": {"system": "Mus musculus", "test": "Ability to reverse electroconvulsive shock (ECS) induced amnesia in mice, after administering intraperitoneally, at a dose of 80 mg/kg", "type": "functional", "conditions": "route intraperitoneal", "summary_of_the_method": "as §1"}, "Mus musculus [10]": {"system": "Mus musculus", "test": "Ability to reverse electroconvulsive shock induced amnesia in mice, after administering intraperitoneally at a dose of 20 mg/kg", "type": "functional", "conditions": "route intraperitoneal", "summary_of_the_method": "as §1"}, "Mus musculus [11]": {"system": "Mus musculus", "test": "Compound was evaluated for the ability to reverse electroconvulsive shock (ECS) induced amnesia in mice, after administering intraperitoneally, at a dose of 320.0 mg/kg; 18 of 20 mice died at this dose before completion of the test", "type": "functional, organism-based", "parameters": "dose 320 mg/kg", "summary_of_the_method": "as §1"}, "Mus musculus [12]": {"system": "Mus musculus", "test": "Ability to reverse electroconvulsive shock (ECS) induced amnesia in mice, after administering intraperitoneally, at a dose of 5 mg/kg", "type": "functional", "conditions": "route intraperitoneal", "summary_of_the_method": "as §1"}, "Mus musculus [13]": {"system": "Mus musculus", "test": "Compound was evaluated for the ability to reverse electroconvulsive shock (ECS) induced amnesia in mice, after administering intraperitoneally, at a dose of 5 mg/kg", "type": "functional", "conditions": "route intraperitoneal", "summary_of_the_method": "as §1"}, "Mus musculus [14]": {"system": "Mus musculus", "test": "Compound was evaluated for the ability to reverse electroconvulsive shock (ECS) induced amnesia in mice, after administering intraperitoneally, at a dose of 40 mg/kg", "type": "functional", "conditions": "route intraperitoneal", "summary_of_the_method": "as §1"}, "Mus musculus [15]": {"system": "Mus musculus", "test": "Compound was evaluated for the ability to reverse electroconvulsive shock (ECS) induced amnesia in mice, after administering intraperitoneally, at a dose of 10 mg/kg", "type": "functional", "conditions": "route intraperitoneal", "summary_of_the_method": "as §1"}, "Mus musculus [16]": {"system": "Mus musculus", "test": "Compound was evaluated for the ability to reverse electroconvulsive shock (ECS) induced amnesia in mice, after administering intraperitoneally, at a dose of 40.0 mg/kg", "type": "functional", "conditions": "route intraperitoneal", "summary_of_the_method": "as §1"}, "Mus musculus [17]": {"system": "Mus musculus", "test": "Compound was evaluated for the ability to reverse electroconvulsive shock (ECS) induced amnesia in mice, after administering intraperitoneally, at a dose of 80.0 mg/kg; 18 of 20 mice died at this dose", "type": "functional", "conditions": "route intraperitoneal", "summary_of_the_method": "as §1"}, "Mus musculus [18]": {"system": "Mus musculus", "test": "Ability to reverse electroconvulsive shock induced amnesia in mice, after administering intraperitoneally at a dose of 2.5 mg/kg", "type": "functional", "conditions": "route intraperitoneal", "summary_of_the_method": "as §1"}}, "note": "Where “and” joins values, the source holds several entries; their conditions need not be identical. Equal entries are not always repeated."}
{"smiles": "O=C(CN1CCCC1=O)NCCCN1CCOCC1", "values": [{"measurement": "Amnesia reversal", "setting": "Mus musculus [1]", "value": 58, "unit": "%"}, {"measurement": "Amnesia reversal", "setting": "Mus musculus [2]", "value": 54, "unit": "%"}, {"measurement": "Amnesia reversal", "setting": "Mus musculus [3]", "value": 17, "unit": "%"}, {"measurement": "Amnesia reversal", "setting": "Mus musculus [4]", "value": 15, "unit": "%"}, {"measurement": "Amnesia reversal", "setting": "Mus musculus [5]", "value": 0, "unit": "%"}]}
{"smiles": "CC1CCCCN1CCCNC(=O)CN1CCCC1=O", "note": "(stereo not drawn)", "values": [{"measurement": "Amnesia reversal", "setting": "Mus musculus [1]", "value": 17, "unit": "%"}, {"measurement": "Amnesia reversal", "setting": "Mus musculus [6]", "value": 0, "unit": "%"}, {"measurement": "Amnesia reversal", "setting": "Mus musculus [7]", "value": 0, "unit": "%"}, {"measurement": "Amnesia reversal", "setting": "Mus musculus [8]", "value": 10, "unit": "%"}, {"measurement": "Amnesia reversal", "setting": "Mus musculus [3]", "value": 33, "unit": "%"}, {"measurement": "Amnesia reversal", "setting": "Mus musculus [5]", "value": 33, "unit": "%"}]}
{"smiles": "CC1CCCC(C)N1CCCCNC(=O)CN1CCCC1=O", "note": "(stereo not drawn)", "values": [{"measurement": "Amnesia reversal", "setting": "Mus musculus [9]", "value": 100, "unit": "%"}, {"measurement": "Amnesia reversal", "setting": "Mus musculus [2]", "value": 60, "unit": "%"}, {"measurement": "Amnesia reversal", "setting": "Mus musculus [10]", "value": 60, "unit": "%"}, {"measurement": "Amnesia reversal", "setting": "Mus musculus [11]", "value": "18 of 20 mice died at this dose before completion of the test"}, {"measurement": "Amnesia reversal", "setting": "Mus musculus [5]", "value": 50, "unit": "%"}]}
{"smiles": "NC(=O)CN1CCCC1=O", "note": "[PIRACETAM]", "values": [{"measurement": "Amnesia reversal", "setting": "Mus musculus [9]; 80 mg/kg", "value": "15% and 10%"}, {"measurement": "Amnesia reversal", "setting": "Mus musculus [10]", "value": 20, "unit": "%"}, {"measurement": "Amnesia reversal", "setting": "Mus musculus [12]", "value": 10, "unit": "%"}, {"measurement": "Amnesia reversal", "setting": "Mus musculus [13]", "value": 15, "unit": "%"}]}
{"smiles": "CC(C)(CNC(=O)CN1CCCC1=O)N1CCCCC1", "values": [{"measurement": "Amnesia reversal", "setting": "Mus musculus [1]", "value": 55, "unit": "%"}, {"measurement": "Amnesia reversal", "setting": "Mus musculus [2]", "value": 45, "unit": "%"}, {"measurement": "Amnesia reversal", "setting": "Mus musculus [3]", "value": 27, "unit": "%"}, {"measurement": "Amnesia reversal", "setting": "Mus musculus [4]", "value": 27, "unit": "%"}, {"measurement": "Amnesia reversal", "setting": "Mus musculus [14]", "value": 73, "unit": "%"}, {"measurement": "Amnesia reversal", "setting": "Mus musculus [5]", "value": 18, "unit": "%"}]}
{"smiles": "CN(C)CCCN1c2ccccc2CCc2ccccc21", "note": "[IMIPRAMINE]", "values": [{"measurement": "Amnesia reversal", "setting": "Mus musculus [15]", "value": 10, "unit": "%"}, {"measurement": "Amnesia reversal", "setting": "Mus musculus [10]", "value": 5, "unit": "%"}, {"measurement": "Amnesia reversal", "setting": "Mus musculus [16]", "value": 15, "unit": "%"}, {"measurement": "Amnesia reversal", "setting": "Mus musculus [5]", "value": 10, "unit": "%"}]}
{"smiles": "CCC1CCC(=O)N1CC(=O)NCCCN1C(C)CCCC1C", "note": "(stereo not drawn)", "values": [{"measurement": "Amnesia reversal", "setting": "Mus musculus [17]", "value": 42, "unit": "%"}, {"measurement": "Amnesia reversal", "setting": "Mus musculus [7]", "value": 20, "unit": "%"}, {"measurement": "Amnesia reversal", "setting": "Mus musculus [18]", "value": 50, "unit": "%"}, {"measurement": "Amnesia reversal", "setting": "Mus musculus [3]", "value": 42, "unit": "%"}, {"measurement": "Amnesia reversal", "setting": "Mus musculus [12]", "value": 50, "unit": "%"}]}
{"smiles": "CC1CCCC(C)N1CCCNC(=O)CN1CCC(c2ccccc2)C1=O", "note": "(stereo not drawn)", "values": [{"measurement": "Amnesia reversal", "setting": "Mus musculus [9]", "value": 0, "unit": "%"}, {"measurement": "Amnesia reversal", "setting": "Mus musculus [10]", "value": 67, "unit": "%"}, {"measurement": "Amnesia reversal", "setting": "Mus musculus [13]", "value": 50, "unit": "%"}]}
{"smiles": "NC1=NC(=O)C(c2ccccc2)O1", "note": "(stereo not drawn) [PEMOLINE]", "values": [{"measurement": "Amnesia reversal", "setting": "Mus musculus [15]", "value": 56, "unit": "%"}, {"measurement": "Amnesia reversal", "setting": "Mus musculus [18]", "value": 20, "unit": "%"}, {"measurement": "Amnesia reversal", "setting": "Mus musculus [10]", "value": 44, "unit": "%"}, {"measurement": "Amnesia reversal", "setting": "Mus musculus [16]", "value": 56, "unit": "%"}, {"measurement": "Amnesia reversal", "setting": "Mus musculus [12]", "value": 20, "unit": "%"}]}
{"smiles": "C1CCc2nnnn2CC1", "note": "[PENTYLENETETRAZOL]", "values": [{"measurement": "Amnesia reversal", "setting": "Mus musculus [15]", "value": 10, "unit": "%"}, {"measurement": "Amnesia reversal", "setting": "Mus musculus [18]", "value": 15, "unit": "%"}, {"measurement": "Amnesia reversal", "setting": "Mus musculus [10]", "value": 15, "unit": "%"}, {"measurement": "Amnesia reversal", "setting": "Mus musculus [14]", "value": 15, "unit": "%"}, {"measurement": "Amnesia reversal", "setting": "Mus musculus [5]", "value": 20, "unit": "%"}]}
{"smiles": "CCC1(C)CC(=O)NC1=O", "note": "(stereo not drawn) [ETHOSUXIMIDE]", "values": [{"measurement": "Amnesia reversal", "setting": "Mus musculus [9]", "value": 10, "unit": "%"}, {"measurement": "Amnesia reversal", "setting": "Mus musculus [15]", "value": 15, "unit": "%"}, {"measurement": "Amnesia reversal", "setting": "Mus musculus [2]", "value": 10, "unit": "%"}, {"measurement": "Amnesia reversal", "setting": "Mus musculus [10]", "value": 12, "unit": "%"}, {"measurement": "Amnesia reversal", "setting": "Mus musculus [14]", "value": 10, "unit": "%"}]}
